Results from different studies.
Protocols differ between the studies behind these lines.
Observed: metabolic stability

Cc1cc(Cl)c(Cl)cc1NC(=O)c1ccc(N2CCNCC2)c([N+](=O)[O-])c1
scaled CLint (CD-1 mouse; liver microsomes; 1 µM; 1 h; pH 7.4): 21 mL/min/kg

CCCN(C)Cc1cc(-c2[nH]c3cccc(F)c3c(=O)c2C)ccc1Cc1ccc(OC(F)(F)F)cc1
scaled CLint (mouse; liver microsomes): 1570 mL/min/kg

Cc1ccc(F)c2cc(C(=O)N[C@@H]3CCC[C@H](c4ccncc4)C3)[nH]c12
scaled CLint (mouse; hepatocytes; 0.5 µM; 1 h): 399 mL/min/kg

Cc1ccc(-c2nc3ccccc3s2)cc1NC(=O)c1cc([N+](=O)[O-])c(N2CCN(C)CC2)cc1Cl
scaled CLint (CD-1 mouse; liver microsomes; 1 µM; 1 h; pH 7.4): 105 mL/min/kg

CC(=O)Nc1cc(Nc2cc(NC3CC3)n3ncc(C#N)c3n2)ccc1N(C)C[C@@H]1CCCN1
scaled CLint (male CD-1 mouse; hepatocytes; 1 µM; serum-free): 171 mL/min/kg

O=C(c1ccc(F)cc1)C1CCN(CCn2c(=O)[nH]c3ccccc3c2=O)CC1
scaled CLint (mouse; liver microsomes): 376 mL/min/kg

CCOc1c(O)cc(Br)c2c1CN1CCc3cc(OCC(F)F)c(O)cc3[C@@H]1C2
scaled CLint (mouse; liver S9; 2 µM; pH 7.4): 1040 mL/min/kg

Cc1ccc(F)c2cc(C(=O)N[C@@H]3CCC[C@H](N4CCN(S(C)(=O)=O)CC4)C3)[nH]c12
scaled CLint (mouse; hepatocytes; 0.5 µM; 1 h): 328 mL/min/kg

O=c1ccc2ccc(O)cc2o1
scaled CLint (mouse; liver S9; 2 µM; pH 7.4): 2120 mL/min/kg

Cc1cc(NC(=O)Cc2ccc(F)c(C#N)c2)n(CC2CCCCC2)n1
scaled CLint (mouse; liver microsomes): 2970 mL/min/kg

Cc1ccc(-c2nc3ccccc3s2)cc1NC(=O)c1cc([N+](=O)[O-])c(F)cc1F
scaled CLint (CD-1 mouse; liver microsomes; 1 µM; 1 h; pH 7.4): 52 mL/min/kg

COc1cc(C2Oc3cc([C@H]4Oc5cc(O)cc(O)c5C(=O)[C@@H]4O)ccc3OC2CO)ccc1O (stereo partly drawn)
scaled CLint (mouse; liver microsomes; 1 µM): 66.5 mL/min/kg

Cc1ccc(F)c2cc(C(=O)N[C@@H]3CCC[C@H](N4CCN(C)C(=O)C4)C3)[nH]c12
scaled CLint (mouse; hepatocytes; 0.5 µM; 1 h): 164 mL/min/kg

CN[C@@H]1CCN(c2ccc(Nc3cc(NC4CC4)n4ncc(C#N)c4n3)cc2NC(C)=O)C1
scaled CLint (male CD-1 mouse; hepatocytes; 1 µM; serum-free): 126 mL/min/kg

O=C(Nc1cncc(-c2nc3ccccc3o2)c1)c1ccc(N2CCNCC2)c([N+](=O)[O-])c1
scaled CLint (CD-1 mouse; liver microsomes; 1 µM; 1 h; pH 7.4): 10 mL/min/kg
